Results: ChEMBL document CHEMBL1153366, “Synthesis, discovery and preliminary SAR study of benzofuran derivatives as angiogenesis inhibitors” (Bioorg Med Chem Lett, 2009)

Experiments:
Type in all cases: functional, cell-based
Bel-7402 = assay: Antiproliferative activity against human Bel7402 cells after 96 hrs by MTT method
Procedure, shortened: (§1)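 Cancer cells seeded at 1500 cells/well in 96-well plates and allowed 20 h to attach. They were then exposed to compound in 0.1% DMSO over a range of concentrations, with an equal volume of carrier as control, in triplicate. After 96 h, MTT was used to give relative viability. IC50 came from the viability versus concentration relationship.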

A549 = assay: Antiproliferative activity against human A549 cells after 96 hrs by MTT method; procedure, shortened: as §1
HUVEC = assay: Antiproliferative activity against HUVEC after 96 hrs by MTT method; conditions: Homo sapiens
Procedure, shortened: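 HUVECs seeded at 1000 cells/well in 96-well plates and left to attach 20 h. Compound added in 0.1% DMSO at several concentrations, with a carrier-only control. Each concentration run in triplicate. After 96 h exposure, viability was read by MTT and expressed relative to control. IC50 was derived from viability versus concentration.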

MCF7 = assay: Antiproliferative activity against human MCF7 cells after 96 hrs by MTT method; procedure, shortened: as §1

IC50 (Bel-7402)	IC50 (A549)	IC50 (MCF7)	SMILES	IC50 (HUVEC) [µM]
Not Active	Not Active	Not Active	CCOC(=O)/C=C/c1oc2ccc(O)cc2c1C(=O)OCC	4.3
Not Active	Not Active	Not Active	CCOC(=O)/C=C/c1c(C)oc2ccc(O)cc12	27.6
Not Active	Not Active	Not Active	CCOC(=O)/C=C/c1c(C(=O)OCC)oc2ccc(O)cc12	32.6
Not Active	Not Active	Not Active	CCOC(=O)/C=C/c1oc2ccc(O)cc2c1C	> 50
